Molecules are shown by their SMILES. pIC50: −log10 of the molar value. The source made the active and inactive calls. The calls are words filed in the database; no cut-off is given here.

The nature of assay [1]: (§1) Antiplatelet activity against New Zealand white rabbit platelets assessed as inhibition of ADP-induced platelet aggregation preincubated at 100 uM for 2 mins before challenge […] by spectrophotometry. Particulars: Oryctolagus cuniculus. It counts as functional. The method, boiled down: (§2)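 Resuspended in Tyrode's with 1 mM Ca2+ at 2.5 × 10^8/mL, stirred at 900 rpm. Sample in DMSO (0.5% final) for 2 min at 37 °C, then ADP 20 μM, AA 100 μM or PAF 10 nM. Read-out: maximal turbidimetric light-transmission rise within 4 min. Inhibition is calculated against vehicle.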

The nature of assay [2]: Antiplatelet activity against New Zealand white rabbit platelets assessed as inhibition of arachidonic acid-induced platelet aggregation preincubated at 100 uM for 2 mins before challenge […] by spectrophotometry. The assay is classed as functional. The note with it: Oryctolagus cuniculus. Put shortly:
as §2

The nature of assay [3]: Antiplatelet activity against New Zealand white rabbit platelets assessed as inhibition of PAF-induced platelet aggregation preincubated at 100 uM for 2 mins before challenge […] by spectrophotometry. The assay is classed as functional. Particulars: Oryctolagus cuniculus. Put shortly: as §2
A short description of assay [4]: Antiplatelet activity against New Zealand white rabbit platelets assessed as inhibition of ADP-induced platelet aggregation preincubated for 2 mins before challenge […] by spectrophotometry. The assay is classed as functional, cell-based. Particulars: Oryctolagus cuniculus. Put shortly: as §2
The nature of assay [5]: Antiplatelet activity against New Zealand white rabbit platelets assessed as inhibition of arachidonic acid-induced platelet aggregation preincubated for 2 mins before challenge […] by spectrophotometry. The assay is classed as functional, cell-based. Particulars: Oryctolagus cuniculus. Put shortly: (§3)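 Washed rabbit platelets: PRP made with 5 mM EDTA (final), then washed in Ca2+-free Tyrode's with 0.35% BSA, heparin and apyrase at 37 °C for 20 min. Resuspended in Tyrode's with 1 mM Ca2+ at 2.5 × 10^8/mL, stirred at 900 rpm. Sample in DMSO (0.5% final) for 2 min at 37 °C, then ADP 20 μM, AA 100 μM or PAF 10 nM. Read-out: maximal turbidimetric light-transmission rise within 4 min. Inhibition is calculated against vehicle.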

Assay [6] in a line: Antiplatelet activity against New Zealand white rabbit platelets assessed as inhibition of PAF-induced platelet aggregation preincubated for 2 mins before challenge […] by spectrophotometry. The note with it: Oryctolagus cuniculus. The assay is classed as functional, cell-based. Put shortly:
as §3

Assay [7] concerns Platelet. Nature of the assay: Prothrombotic activity in New Zealand white rabbit platelets assessed as increase in platelet aggregation at 100 uM by spectrophotometry. It counts as functional, Oryctolagus cuniculus. Put shortly:
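Washed rabbit platelets are prepared the same way: 2.5 × 10^8/mL in Tyrode's with 1 mM Ca2+, stirred at 900 rpm at 37 °C, DMSO fixed at 0.5% final. Compound is added alone, with no agonist. Aggregation is read turbidimetrically as light transmission, with suspension set as 0% and buffer as 100%. The result is reported as % increase in aggregation.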

Assay [8] is described as follows: Antiplatelet activity against New Zealand white rabbit platelets assessed as inhibition of PAF-induced platelet aggregation preincubated at 10 uM for 2 mins before challenge […] by spectrophotometry. The assay is classed as functional. Particulars: Oryctolagus cuniculus. The method, boiled down: as §3
Assay [9] has as its system Platelet. The assay is described as §1. The assay is classed as functional. Particulars: Oryctolagus cuniculus. Put shortly:
as §2

A further assay can be described thus: cells. The note with it: Oryctolagus cuniculus, New Zealand white, Platelet, read-out: INH.

Consider `COc1cc(C[C@H](C)[C@H](C)Cc2cc3c(cc2O)OCO3)c(O)cc1O` (relative stereo), for which the inhibition at 100 µM turned out to be 68.2% in assay [1], 90.9% in assay [2] and 11.7% in assay [3].
Regarding `CC(Cc1cc2c(cc1O)OCO2)C(C)C(=O)c1ccc2c(c1)OCO2` (stereo unspecified) [SAUCERNEOL G], the inhibition at 100 µM was determined as 90.9% in assay [1], 94.1% in assay [2] and 3.9% in assay [3]. The pIC50 was 4.46 in assay [4] and 4.59 in assay [5].
Take `C=CCc1cc(OC)c(O[C@H](C)[C@H](OC(C)=O)c2cc(OC)c(OC)c(OC)c2)c(OC)c1`: the inhibition at 100 µM in assay [1] was 84.7%; in assay [2], 93.5%; in assay [3] it was 68.1%. Moreover, the values for the pIC50 in assay [4], in assay [5] and in assay [6] were 4.55, 4.22 and 4.10, respectively.
With `C/C=C/c1cc(OC)c2c(c1)[C@H](C)[C@@H](c1ccc(O)c(OC)c1)O2` [LICARIN A], the Activity in the assay on Platelet [7] is listed as 66.8%.
On to `C[C@@H]1O[C@@H](Oc2c(-c3ccc(O)c(O)c3)oc3cc(O)cc(O)c3c2=O)[C@H](O)[C@H](O)[C@H]1O` [QUERCITRIN], for which the inhibition at 100 µM turned out to be 83.1% in assay [1], 21.8% in assay [2] and 6.8% in [3].
In the case of `COc1cc(C[C@@H](C)[C@H](C)Cc2ccc(O)c(OC)c2)ccc1O` [(-)-DIHYDROGUAIARETICACID], the Activity with Platelet [7] is 76.4%.
Regarding `C[C@@H]1[C@H]2c3cc4c(cc3O[C@@]35OCOC3=CC(=O)[C@H](C[C@H]1C)[C@H]25)OCO4` [SAUCHINONE A], the inhibition at 100 µM is 48.2% in assay [1], 28.2% in assay [2] and 23.6% in assay [3].
`CCCCCCCCCCCCCCCCCCNC(=O)OCC(COP(=O)([O-])OCC[n+]1ccsc1)OC` (stereo unspecified): the inhibition at 10 µM in assay [8] was 94.8%.
Turning to `C[C@@H]1[C@H]2c3cc4c(cc3O[C@@]35OCOC3=CC(=O)[C@H](C[C@H]1C)[C@@H]25)OCO4` [SAUCHINONE], the inhibition result in the assay with Platelet [9] was “inactive”. In addition, the inhibition at 100 µM in [2] was determined as 10.7%; in [3], 11.8%.
Turning to `CC(=O)Oc1ccccc1C(=O)O` [ASPIRIN], in [2], the inhibition at 100 µM is 99.7%.
`COc1cc(C[C@H](C)[C@H](C)Cc2cc3c(cc2O)OCO3)ccc1O` (relative stereo): the Activity with Platelet [7] was determined as 66.1%.
As to `COC1=CC(=O)C(C[C@H](C)[C@H](C)Cc2cc3c(cc2O)OCO3)=CC1=O` (relative stereo), the inhibition at 100 µM was found to be 90.4% in [1], 98.7% in assay [2] and 92% in assay [3]. Also, the pIC50 is 5.01 in assay [4], 4.85 in assay [5] and 4.21 in assay [6].
Regarding `COc1cc(OC)c(C[C@H](C)[C@H](C)Cc2cc3c(cc2O)OCO3)cc1O` (relative stereo), the results for the inhibition at 100 µM in assay [1], in assay [2] and in assay [3] were 85.2%, 96.8% and 26.7%, respectively. Also, the pIC50 in assay [4] was 4.52; in assay [5], 4.53.
As to `C/C=C/c1cc(OC)c2c(c1)[C@H](C)[C@@H](c1ccc3c(c1)OCO3)O2` [(-)-LICARIN B], the inhibition at 100 µM was determined as 86.7% in assay [1], 42.5% in assay [2] and 5.3% in assay [3]. In addition, the pIC50 in [4] is 4.30.
With `COC(=O)[C@H](c1ccccc1Cl)N1CCc2sccc2C1` [CLOPIDOGREL], the inhibition at 30 µM in “cells” amounted to 80.2%.
Turning to `COc1ccc([C@@H]2O[C@H](c3cc(OC)c4c(c3)OCO4)[C@@H](C)[C@@H]2C)cc1OC` (relative stereo), the inhibition at 100 µM in assay [1] was 19.1%; in assay [2], 54.4%; in assay [3], 42%.
`C[C@H](Cc1cc2c(cc1O)OCO2)[C@@H](C)Cc1cc2c(cc1O)OCO2`: the Activity with Platelet [7] is 49.5%.
Consider `COc1ccc([C@H]2O[C@@H](c3ccc(OC)c(OC)c3)[C@@H](C)[C@H]2C)cc1OC`, for which the values for the inhibition at 100 µM in assay [1], in [2] and in assay [3] were 51.8%, 19.4% and 94.4%, respectively. Also, the pIC50 in assay [6] is 5.04.
For the molecule `COc1ccc([C@H]2O[C@@H](c3cc(OC)c4c(c3)OCO4)[C@H](C)[C@@H]2C)cc1OC` (relative stereo), the inhibition at 100 µM in [1] was 75.6%; in assay [2], 80.3%; in assay [3], 98.9%. The pIC50 in assay [4] is 4.25; in [5] it was 4.07; in assay [6] it was 4.43.
For `COc1cc(O)c(C[C@H](C)[C@H](C)Cc2cc3c(cc2O)OCO3)cc1OC` (relative stereo), the values for the inhibition at 100 µM in [1], in [2] and in assay [3] were 71.5%, 73% and 7%, respectively.
As to `C[C@@H]1[C@@H](c2ccc3c(c2)OCO3)c2c(c(O)cc3c2OCO3)C[C@H]1C`, the results for the inhibition at 100 µM in [1], in assay [2] and in assay [3] were 84%, 83.7% and 0.6%, respectively. Also, the pIC50 in assay [4] was 4.39; in assay [5] it was 4.15.

Usually pIC50 stands for −log10 of the IC50, conventionally taken in molar units.

Source of the values: ChEMBL document CHEMBL3102821, “Lignans from the aerial parts of Saururus chinensis: isolation, structural characterization, and their effects on platelet aggregation” (J Nat Prod, 2014).
